Experimental data reported in ChEMBL document CHEMBL1629654, “Breakthrough Aspergillus fumigatus and Candida albicans double infection during caspofungin treatment: laboratory characteristics and implication for susceptibility testing” (2009).

Tests used:
Type in all cases: functional
Candida albicans [1] = experiment: Antimicrobial activity against Candida albicans isolate R after 24 hrs by microdilution method
How it was run: (§1)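 Broth microdilution in microtiter plates, read spectrophotometrically at 490 nm. MIC taken as the lowest drug dilution giving 50% growth inhibition. C. krusei […] run as control in each run. Read at 24 h and 48 h; trailing growth noted at 48 h.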

Candida albicans [2] = experiment: Antimicrobial activity against Candida albicans isolate R after 48 hrs by microdilution method; how it was run: as §1
Candida albicans [3] = experiment: Antimicrobial activity against Candida albicans isolate C after 48 hrs by microdilution method; how it was run: as §1
Candida albicans [4] = experiment: Antimicrobial activity against Candida albicans isolate C after 48 hrs by EUCAST microdilution method
How it was run: (§2)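 EUCAST broth microdilution, plates read spectrophotometrically at 490 nm. MIC is the lowest dilution giving 50% growth inhibition. C. krusei […] control included in each run.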

Candida albicans [5] = experiment: Antimicrobial activity against Candida albicans isolate R after 48 hrs by EUCAST microdilution method; how it was run: as §2
Candida albicans [6] = experiment: Antimicrobial activity against Candida albicans isolate C after 24 hrs by microdilution method; how it was run: as §1

SMILES | MIC (Candida albicans [1]) | MIC (Candida albicans [2]) | MIC (Candida albicans [3]) | MIC (Candida albicans [4]) | MIC (Candida albicans [5]) | MIC (Candida albicans [6])
CCC(C)n1ncn(-c2ccc(N3CCN(c4ccc(OCC5COC(Cn6cncn6)(c6ccc(Cl)cc6Cl)O5)cc4)CC3)cc2)c1=O (stereo not drawn) [ITRACONAZOLE] | ≤ 0.03 µg/mL | ≤ 0.03 µg/mL | ≤ 0.03 µg/mL | ≤ 0.03 µg/mL | ≤ 0.03 µg/mL | ≤ 0.03 µg/mL
CC[C@@H]([C@H](C)O)n1ncn(-c2ccc(N3CCN(c4ccc(OC[C@@H]5CO[C@@](Cn6cncn6)(c6ccc(F)cc6F)C5)cc4)CC3)cc2)c1=O [POSACONAZOLE] | ≤ 0.03 µg/mL | ≤ 0.03 µg/mL | ≤ 0.03 µg/mL | ≤ 0.03 µg/mL | ≤ 0.03 µg/mL | ≤ 0.03 µg/mL
C[C@@H](c1ncncc1F)[C@](O)(Cn1cncn1)c1ccc(F)cc1F [VORICONAZOLE] | ≤ 0.03 µg/mL | ≤ 0.03 µg/mL | ≤ 0.03 µg/mL | ≤ 0.125 µg/mL | ≤ 0.03 µg/mL | ≤ 0.03 µg/mL
